B1: Osa-1-4 twister ribozyme (parent)
chain: CCGCCUAACACUGCCAAUGCCGGUCCCAAGCCCGGAUAAAAGUGGAGGGGGCGG

In this data set the parent is B1. The experiment in a line: self-cleavage, relative activity (ratio to wild type); higher = more cleavage; co-transcriptional. The essentials:
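A DNA template encoding a 54-nucleotide twister ribozyme from Oryza sativa was made so that each of the 48 positions downstream of the cleavage site carried 97 % wild-type base and 1 % of each other base. Transcription in vitro ran for 2 h at 37 °C, during which the ribozyme could cleave itself. Reverse transcription used a template-switching oligonucleotide, and the products were PCR-amplified and deep-sequenced. Each read was scored as cleaved or uncleaved by whether upstream sequence was present, and relative activity is the fraction cleaved normalised to wild type.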
As to G23C, the self-cleavage was 0.05.

In the case of G23A, the self-cleavage was determined as 0.8.

Consider G22C G35C, for which the self-cleavage was 0.03.

G22C G35A: the self-cleavage is 0.03.

As for G22C G35U, the self-cleavage amounted to 0.04.

Consider G22U U43A, for which the self-cleavage is 0.12.

Take G22U U43G: the self-cleavage was determined as 0.08.

Take G22U U43C: the self-cleavage worked out at 0.1.

For G22U G48A, the self-cleavage worked out at 0.04.

Regarding G22U G48C, the self-cleavage was determined as 0.06.

Regarding G22U G48U, the self-cleavage was 0.05.

Consider G23A U43A, for which the self-cleavage was determined as 0.1.

G23A U43G: the self-cleavage came out at 0.09.

With G23A U43C, the self-cleavage stood at 0.09.

In the case of G22U G23A, the self-cleavage came to 0.08.

In the case of G22U G23C, the self-cleavage is 0.04.

For the variant G22U G23U, the self-cleavage was 0.07.

With G23A G51A, the self-cleavage is 0.09.

On to G23A G51U, for which the self-cleavage was 0.08.

For G23A G51C, the self-cleavage came to 0.07.

Turning to G22A U12A, the self-cleavage amounted to 0.35.

With G22A U12C, the self-cleavage was 0.21.

As to G22A U12G, the self-cleavage amounted to 0.08.

As for C21U G50U, the self-cleavage stood at 1.03.

C21U G50C: the self-cleavage stood at 0.94.

For the variant C21U G50A, the self-cleavage is 0.97.

Take G23C G50C: the self-cleavage amounted to 0.04.

As for G23C G50A, the self-cleavage was 0.04.

For the variant G23C G50U, the self-cleavage was determined as 0.05.

In the case of C21U G30C, the self-cleavage stood at 0.06.

As for C21U G30U, the self-cleavage was found to be 0.04.

Consider C21U G30A, for which the self-cleavage stood at 0.04.

G22C G45C: the self-cleavage was found to be 0.02.

Take G22C G45U: the self-cleavage stood at 0.03.

For G22C G45A, the self-cleavage came out at 0.03.

G22U G44A: the self-cleavage was 0.72.

Regarding G22U G44C, the self-cleavage was determined as 0.81.

Take G22U G44U: the self-cleavage amounted to 0.47.

Take G23A G34C: the self-cleavage was 0.07.

In the case of G23A G34A, the self-cleavage came out at 0.11.

For the variant G23A G34U, the self-cleavage amounted to 0.07.

With C21U C33U, the self-cleavage was 0.47.

Take C21U C33G: the self-cleavage worked out at 0.07.

For C21U C33A, the self-cleavage is 0.08.

Regarding C21U G53A, the self-cleavage turned out to be 0.64.

For the variant C21U G53U, the self-cleavage is 0.32.

Regarding C21U G53C, the self-cleavage came to 0.1.

In the case of G22A G30C, the self-cleavage came to 0.05.

Regarding G22A G30A, the self-cleavage is 0.05.

Take G22A G30U: the self-cleavage is 0.05.

Regarding G22U G47A, the self-cleavage worked out at 0.07.

On to G22U G47U, for which the self-cleavage was determined as 0.07.

Regarding G22U G47C, the self-cleavage was 0.05.

Consider C21U G54U, for which the self-cleavage was 0.93.

Take C21U G54C: the self-cleavage was 0.89.

For C21U G54A, the self-cleavage is 0.96.

For G22C U43A, the self-cleavage was 0.04.

For G22C U43G, the self-cleavage is 0.04.

Turning to G22C U43C, the self-cleavage worked out at 0.03.

On to G22A G35C, for which the self-cleavage was 0.11.

As to G22A G35A, the self-cleavage amounted to 0.34.

G22A G35U: the self-cleavage amounted to 0.32.

Regarding G22U G35C, the self-cleavage was 0.11.

As to G22U G35A, the self-cleavage is 0.36.

In the case of G22U G35U, the self-cleavage came to 0.41.

For G22A G50U, the self-cleavage is 0.94.

Regarding G22A G50C, the self-cleavage is 0.68.

Consider G22A G50A, for which the self-cleavage is 1.

For the variant G23C G45U, the self-cleavage came to 0.03.

As for G23C G45C, the self-cleavage was 0.03.

G23C G45A: the self-cleavage came out at 0.04.

For the variant G22U U24A, the self-cleavage came to 0.13.

For the variant G22U U24G, the self-cleavage came to 0.07.

As to G22U U24C, the self-cleavage worked out at 0.06.

Consider G22A G53U, for which the self-cleavage worked out at 0.14.

For G22A G53C, the self-cleavage is 0.09.

G22A G53A: the self-cleavage was 0.51.

With G23A G45C, the self-cleavage worked out at 0.05.

In the case of G23A G45U, the self-cleavage worked out at 0.06.

For the variant G23A G45A, the self-cleavage came out at 0.05.

G22C G42C: the self-cleavage is 0.04.

With G22C G42A, the self-cleavage is 0.03.

Take G22C G42U: the self-cleavage was found to be 0.02.

G23A G30C: the self-cleavage was determined as 0.04.

Turning to G23A G30U, the self-cleavage came to 0.04.

Consider G23A G30A, for which the self-cleavage worked out at 0.04.

As for G22C U37C, the self-cleavage was determined as 0.14.

Take G22C U37A: the self-cleavage amounted to 0.14.

Consider G22C U37G, for which the self-cleavage is 0.17.

As for C21U G13U, the self-cleavage was 0.04.

As for C21U G13C, the self-cleavage is 0.03.

As for C21U G13A, the self-cleavage is 0.11.

In the case of G22C G23A, the self-cleavage is 0.06.

Take G22C G23C: the self-cleavage was 0.02.

Consider G22C G23U, for which the self-cleavage worked out at 0.03.

On to G23C G48C, for which the self-cleavage worked out at 0.02.

For the variant G23C G48A, the self-cleavage was 0.02.

For the variant G23C G48U, the self-cleavage was 0.02.

Consider G23C G35U, for which the self-cleavage worked out at 0.04.

Regarding G23C G35C, the self-cleavage turned out to be 0.06.

G23C G35A: the self-cleavage is 0.04.

Take G23A G50A: the self-cleavage came to 0.23.

Turning to G23A G50U, the self-cleavage came to 0.3.

In the case of G23A G50C, the self-cleavage was 0.14.

For the variant G22A G42A, the self-cleavage is 0.17.

Regarding G22A G42C, the self-cleavage stood at 0.1.

Take G22A G42U: the self-cleavage was determined as 0.05.

On to C21U G19C, for which the self-cleavage came to 0.04.

Regarding C21U G19U, the self-cleavage is 0.21.

Take C21U G19A: the self-cleavage was determined as 0.66.

G22U G42A: the self-cleavage was found to be 0.08.

With G22U G42U, the self-cleavage was 0.05.

Consider G22U G42C, for which the self-cleavage was 0.07.

As to C21U C52U, the self-cleavage amounted to 1.02.

C21U C52G: the self-cleavage amounted to 1.02.

As to C21U C52A, the self-cleavage stood at 0.97.

On to C21U U43C, for which the self-cleavage came to 0.32.

In the case of C21U U43G, the self-cleavage was 0.47.

For the variant C21U U43A, the self-cleavage was determined as 0.89.

With C21U G47A, the self-cleavage turned out to be 0.19.

Consider C21U G47C, for which the self-cleavage worked out at 0.12.

As to C21U G47U, the self-cleavage is 0.23.

In the case of G22A G45C, the self-cleavage stood at 0.06.

For G22A G45U, the self-cleavage was determined as 0.08.

As to G22A G45A, the self-cleavage came to 0.15.

Take C21U G51C: the self-cleavage was 0.09.

Turning to C21U G51A, the self-cleavage turned out to be 0.9.

Consider C21U G51U, for which the self-cleavage amounted to 0.67.

For G23C G42U, the self-cleavage was 0.02.

For the variant G23C G42C, the self-cleavage worked out at 0.05.

Take G23C G42A: the self-cleavage amounted to 0.05.

With G23A U24C, the self-cleavage was found to be 0.05.

G23A U24G: the self-cleavage worked out at 0.02.

As for G23A U24A, the self-cleavage was determined as 0.09.

As to C21U G22U, the self-cleavage was 0.1.

C21U G22C: the self-cleavage came out at 0.17.

With C21U G22A, the self-cleavage was 0.26.

Turning to G23A G48U, the self-cleavage was 0.05.

Regarding G23A G48C, the self-cleavage is 0.06.

In the case of G23A G48A, the self-cleavage was 0.05.

G22A G44A: the self-cleavage was determined as 0.94.

As to G22A G44U, the self-cleavage came to 0.84.

Consider G22A G44C, for which the self-cleavage was found to be 0.92.

As to G23A G49U, the self-cleavage was 0.06.

Take G23A G49A: the self-cleavage is 0.06.

Consider G23A G49C, for which the self-cleavage worked out at 0.05.

In the case of C21U G44C, the self-cleavage was found to be 0.99.

Regarding C21U G44U, the self-cleavage was 0.95.

Consider C21U G44A, for which the self-cleavage is 0.97.

G23C G51A: the self-cleavage is 0.05.

With G23A U37A, the self-cleavage stood at 0.77.

As to G23A U37C, the self-cleavage came to 0.72.

Regarding G23A U37G, the self-cleavage was 0.78.

Consider C21U G23C, for which the self-cleavage came to 0.06.

For the variant C21U G23U, the self-cleavage came to 0.06.

C21U G23A: the self-cleavage turned out to be 0.1.

As to G23A G54U, the self-cleavage is 0.41.

Consider G23A G54C, for which the self-cleavage came to 0.21.

In the case of G23A G54A, the self-cleavage was determined as 0.2.

For G23A G53U, the self-cleavage amounted to 0.11.

For G23A G53C, the self-cleavage was determined as 0.06.

Take G23A G53A: the self-cleavage was 0.15.

In the case of G22A U24G, the self-cleavage is 0.13.

Regarding G22A U24A, the self-cleavage was 0.36.

With G22A U24C, the self-cleavage is 0.16.

Turning to G23A G47A, the self-cleavage stood at 0.07.

With G23A G47U, the self-cleavage came out at 0.06.

These data come from the RNAGym collection of RNA variant scans (doi:10.1002/anie.201605470).
